Source: ChEMBL document CHEMBL1154143, “Cytotoxic and anti-inflammatory cembranoids from the soft coral Lobophytum crassum” (J Nat Prod, 2008)
In brackets after ≈: the same amount, converted by molar mass.

How the values were obtained:
Ca9-22 = assay: Cytotoxicity against human Ca9-22 cells by MTT assay; format: functional, cell-based
Summary of the method: (§1)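 Human cancer cell lines obtained from ATCC. Cytotoxicity read by MTT colorimetric method.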

MCF7 = assay: Cytotoxicity against human MCF7 cells by MTT assay; format: functional, cell-based; summary of the method: as §1
[1] = Cytotoxicity against human Hep3B cells by MTT assay; format: functional, cell-based, Hep 3B2; summary of the method: as §1
A549 = assay: Cytotoxicity against human A549 cells by MTT assay; format: functional, cell-based; summary of the method: as §1
HepG2 = assay: Cytotoxicity against human HepG2 cells by MTT assay; format: functional, cell-based; summary of the method: as §1
MDA-MB-231 = assay: Cytotoxicity against human MDA-MB-231 cells by MTT assay; format: functional, cell-based; summary of the method: as §1
RAW264.7 [2] = assay: Antiinflammatory activity in mouse RAW264.7 cells assessed as reduction in LPS-induced COX2 protein level at 10 uM treated 5 mins before LPS challenge by Western blot analysis relative to control; format: functional; parameters: scale not given: the % may be the effect or the level left
Summary of the method: (§2)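 Murine RAW 264.7 macrophages kept in DMEM with 10% heat-inactivated FBS at 37 °C, 5% CO2. Compound added 5 min before LPS (0.01 µg/mL), then 16 h incubation. Lysates of equal protein run on SDS-PAGE and blotted. iNOS and COX-2 probed, β-actin used as loading control, ECL detection. Band IOD expressed relative to the LPS-only control. One-way ANOVA with Student-Newman-Keuls test.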

RAW264.7 [3] = assay: Antiinflammatory activity in mouse RAW264.7 cells assessed as reduction in LPS-induced iNOS protein level at 10 uM treated 5 mins before LPS challenge by Western blot analysis relative to control; format: functional; parameters: scale not given: the % may be the effect or the level left; summary of the method: as §2

SMILES | IC50 (Ca9-22) [µg/mL] | IC50 (MCF7) [µg/mL] | IC50 [1] [µg/mL] | IC50 (A549) [µg/mL] | IC50 (HepG2) [µg/mL] | IC50 (MDA-MB-231) [µg/mL] | Activity (RAW264.7 [2]) [%] | Activity (RAW264.7 [3]) [%]
C=C1C(=O)O[C@H]2/C=C(\C)CC/C=C(\C)C/C=C/[C@](C)(O)CC[C@@H]12 [CRASSUMOLIDE D] | > 5 | > 5 | > 5 | > 5 | > 5 | > 5 | – | –
O=C(/C=C/c1ccc(O)c(O)c1)OCCc1ccccc1 [CAFFEIC ACID PHENETHYL ESTER] | – | – | – | – | – | – | 67.2 | 2.5
COc1cccc2c1C(=O)c1c(O)c3c(c(O)c1C2=O)C[C@@](O)(C(=O)CO)C[C@@H]3O[C@H]1C[C@H](N)[C@H](O)[C@H](C)O1 [DOXORUBICIN] | 0.1 (≈ 0.184 µM) | 0.2 (≈ 0.368 µM) | 0.2 (≈ 0.368 µM) | – | 0.2 (≈ 0.368 µM) | 0.2 (≈ 0.368 µM) | – | –
C/C1=C\[C@@H]2OC(=O)[C@@H](CN(C)C)[C@@H]2CCC(C)/C=C/C/C(C(=O)O)=C/CC1 (stereo not given in full) | > 5 | > 5 | > 5 | > 5 | > 5 | > 5 | – | –
C=C1C(=O)O[C@H]2/C=C(\C)CC/C=C(\C(=O)OC)CC/C=C(\C)CC[C@@H]12 [CRASSUMOLIDE C] | 1.7 (≈ 4.94 µM) | > 5 | > 5 | > 5 | > 5 | > 5 | 34.5 | 2.3
C=C(CO)[C@@H]1CC[C@@](C)(OO)/C=C/C/C(C)=C/CC/C(C)=C/[C@@H]1O [CRASSUMOLIDE E] | > 5 | > 5 | > 5 | > 5 | > 5 | > 5 | – | –
C=C1C(=O)O[C@H]2/C=C(\C)CC/C=C(/C(=O)O)CC/C=C(\C)CC[C@@H]12 [LOBOHEDLEOLIDE] | 2.8 (≈ 8.47 µM) | > 5 | 4.7 (≈ 14.2 µM) | 4.6 (≈ 13.9 µM) | > 5 | > 5 | 39.2 | 21.5
C=C1C(=O)O[C@H]2/C=C(\C)C/C=C/[C@@](C)(O)CC/C=C(\C)CC[C@@H]12 [CRASSUMOLIDE F] | > 5 | > 5 | > 5 | > 5 | > 5 | > 5 | – | –
C=C(CO)[C@@H]1CC/C(C)=C/CC/C(C)=C/CC/C(C)=C/[C@@H]1O | > 5 | > 5 | > 5 | > 5 | > 5 | > 5 | – | –
C=C1C(=O)O[C@H]2C/C(C)=C/[C@@H](O)C/C(C)=C/CC/C(C)=C/C[C@H]12 [CRASSUMOLIDE A] | 3.2 (≈ 10.1 µM) | > 5 | > 5 | > 5 | > 5 | > 5 | 50.2 | 26.8
C=C1C(=O)O[C@H]2/C=C(\C)CC[C@H](OC(C)=O)[C@@]3(C)CC[C@H](OO3)/C(C)=C\C[C@@H]12 [DENTICULATOLIDE] | 1.2 (≈ 3.07 µM) | 2 (≈ 5.12 µM) | 2.5 (≈ 6.4 µM) | 2.3 (≈ 5.89 µM) | 2.4 (≈ 6.15 µM) | 2 (≈ 5.12 µM) | 34.3 | 10.2
C=C1C(=O)O[C@H]2/C=C(\C)CC/C=C(\CO)CC/C=C(\C)CC[C@@H]12 [CRASSUMOLIDE B] | > 5 | > 5 | > 5 | > 5 | > 5 | > 5 | – | –
